Experimental data from different studies.
Each line is one published result; the experiments were not run side by side.

SMILES | target or system | test | system | conditions | measurement | value
CCOc1ccc(Nc2c3c(nc4ccccc24)CCC3)cc1 | Leishmania amazonensis | parasite growth, MTT |  | promastigote | IC50 | 1430 nM
COc1ccc2/c(=N/c3ccccc3NC(=O)[C@@H](N)C(C)(C)C)cc(-c3ccc4c(c3)OCCO4)oc2c1 | NCI-H1975 | cell growth or viability, CCK-8 |  | 1 µM | inhibition | 4.59%
O=C(Nc1ccc(-c2ccc3ncn(Cc4ccccc4)c(=O)c3c2)cn1)C1CCCC1 | NCI-H1975 | cell growth or viability, CCK-8 |  | 72 h | IC50 | > 10000 nM
COc1ccc2/c(=N/c3ccccc3NC(=O)[C@@H](N)C(C)(C)C)cc(-c3ccc4c(c3)OCO4)oc2c1 | NCI-H1975 | cell growth or viability, CCK-8 |  | 1 µM | inhibition | 9.4%
O=C(Nc1nc2cc(-c3ccc4ncn(Cc5ccccc5)c(=O)c4c3)ccc2s1)c1ccccc1 | NCI-H1975 | cell growth or viability, MTT |  | 72 h | IC50 | > 20000 nM
CCCCC(=O)Nc1ccc(-c2ccc3ncn(CCC(C)C)c(=O)c3c2)cn1 | NCI-H1975 | cell growth or viability, CCK-8 |  | 72 h | IC50 | 540 nM
Nc1nc2c(ncn2COCCO)c(=O)[nH]1 | Human alphaherpesvirus 2 | viral replication, inhibitor, qPCR | Vero |  | IC50 | 220 nM
C[C@@H]1[C@H](O)[C@@H](C)/C=C/C=C/C=C/C=C/C=C/C=C/C=C/[C@H](O[C@@H]2O[C@H](C)[C@@H](O)[C@H](N)[C@@H]2O)C[C@@H]2O[C@](O)(C[C@@H](O)C[C@@H](O)[C@H](O)CC[C@@H](O)C[C@@H](O)CC(=O)O[C@H]1C)C[C@H](O)[C@H]2C(=O)O | Leishmania amazonensis | parasite growth, MTT |  | promastigote | IC50 | 280 nM
NCCC(=O)Nc1ccc(/N=c2\cc(-c3ccc4c(c3)OCO4)oc3ccccc23)cc1 | NCI-H1975 | cell growth or viability, CCK-8 |  | 1 µM | inhibition | 0.71%
CCCCn1cnc2ccc(-c3ccc4sc(NC(=O)Nc5ccc(F)cc5)nc4c3)cc2c1=O | NCI-H1975 | cell growth or viability, MTT |  | 72 h | IC50 | 690 nM
CCCC(=O)Nc1ccc(-c2ccc3ncn(Cc4ccccc4)c(=O)c3c2)cn1 | NCI-H1975 | cell growth or viability, CCK-8 |  | 72 h | IC50 | > 10000 nM
O=C(Nc1nc2cc(-c3ccc4ncn(Cc5ccccc5)c(=O)c4c3)ccc2s1)NC1CCCCC1 | NCI-H1975 | cell growth or viability, MTT |  | 72 h | IC50 | > 20000 nM
NCCC(=O)Nc1ccccc1/N=c1\cc(-c2ccc3oc(N)nc3c2)oc2ccccc12 | NCI-H1975 | cell growth or viability, CCK-8 |  | 1 µM | inhibition | 24.3%
CCCC(C)C(=O)Nc1ccc(-c2ccc3ncn(CCC)c(=O)c3c2)cn1 (stereo not drawn) | NCI-H1975 | cell growth or viability, CCK-8 |  | 72 h | IC50 | 2760 nM
CC(C)NC(=O)Nc1nc2cc(-c3ccc4ncn(Cc5ccccc5)c(=O)c4c3)ccc2s1 | NCI-H1975 | cell growth or viability, MTT |  | 72 h | IC50 | 5540 nM
